Test results from ChEMBL document CHEMBL4334468, “Exploring Mitochondria-Mediated Intrinsic Apoptosis by New Phytochemical Entities: An Explicit Observation of Cytochrome c Dynamics on Lung and Melanoma Cancer Cells” (J Med Chem, 2019).
Calls of active or inactive are those of the source.

How the values were obtained:
Assay type in all cases: functional, cell-based
A549 [1] = test: Induction of DNA fragmentation in human A549 cells after 4 hrs by agarose gel electrophoresis
A-375 [2] = test: Cytotoxicity in human A375 cells assessed as reduction in cell proliferation at 0.001 to 100 uM incubated for 24 to 48 hrs by BrdU incorporation assay
Procedure, shortened: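 BrdU incorporation assay read colorimetrically. Absorbance of the developed colour is proportional to the BrdU incorporated into cells, taken as a measure of proliferation.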

A549 [3] = test: Induction of apoptosis in human A549 cells assessed as increase in caspase-3 levels at 1 uM incubated for 12 hrs by spectrofluorometry
A-375 [4] = test: Induction of apoptosis in human A375 cells assessed as increase in caspase-3 levels at 1 uM incubated for 12 hrs by spectrofluorometry
A-375 [5] = test: Induction of apoptosis in human A375 cells assessed as induction of nuclear changes with DNA fragmentation at 1 uM by Hoechst 33342 nuclear staining based assay
Procedure, shortened: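 Hoechst 33342 nuclear staining of treated A549 or A375 cells. Nuclear condensation and fragmentation were examined by fluorescence microscopy against untreated control.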

A549 [6] = test: Induction of apoptosis in human A549 cells assessed as increase in caspase-2 levels at 1 uM incubated for 12 hrs by spectrofluorometry

Measured: Activity

COc1cc(C2Oc3cc(-c4cc(=O)c5c(O)cc(O)cc5o4)ccc3OC2/C=C2\C(=O)ON=C2c2ccc(Cl)cc2)ccc1O (stereo unspecified)
active: all assays above
